Test results published in ChEMBL document CHEMBL1145532, “Role of peptide hydrophobicity in the mechanism of action of alpha-helical antimicrobial peptides” (Antimicrob Agents Chemother, 2007).
≈ marks a conversion by molar mass, not a printed value.

Experiments:
Pseudomonas aeruginosa [1] = experiment: Antimicrobial activity against Pseudomonas aeruginosa WR5; format: functional
Outline: (§1)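 Microtiter broth dilution in brain heart infusion (BHI). Cells were grown overnight at 37°C in BHI broth and diluted in the same medium. Serial peptide dilutions were inoculated to a final 5 x 10^5 CFU/ml and incubated at 37°C for 24 h. The MIC is the lowest peptide concentration that inhibited growth.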

Pseudomonas aeruginosa [2] = experiment: Antimicrobial activity against Pseudomonas aeruginosa PAO1; format: functional; outline: as §1
Pseudomonas aeruginosa [3] = experiment: Antimicrobial activity against Pseudomonas aeruginosa CP204; format: functional; outline: as §1
Pseudomonas aeruginosa [4] = experiment: Antimicrobial activity against Pseudomonas aeruginosa PAK; format: functional; outline: as §1
Pseudomonas aeruginosa [5] = experiment: Antimicrobial activity against Pseudomonas aeruginosa PA14; format: functional; outline: as §1
[6] = Toxicity against human erythrocytes assessed as hemolysis after 18 hrs; format: cell-based; conditions: erythrocyte
Outline: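 Unlysed cells were removed by centrifugation (800 x g), and hemoglobin release was read at 570 nm. The MHC is the maximal concentration causing no hemolysis. Control was 1% erythrocytes without peptide.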

Pseudomonas aeruginosa [7] = experiment: Antimicrobial activity against Pseudomonas aeruginosa M2; format: functional; outline: as §1
[8] = Toxicity against human erythrocytes assessed as increase in hemolytic activity after 18 hrs relative to V13KL peptide; format: cell-based; conditions: erythrocyte
[9] = Toxicity against human erythrocytes assessed as hemolysis at 500 ug/ml after 18 hrs; conditions: erythrocyte

| Molecule | MIC (Pseudomonas aeruginosa [1]) [µg/mL] | MIC (Pseudomonas aeruginosa [2]) [µg/mL] | MIC (Pseudomonas aeruginosa [3]) [µg/mL] | MIC (Pseudomonas aeruginosa [4]) [µg/mL] | MIC (Pseudomonas aeruginosa [5]) [µg/mL] | MIC (Pseudomonas aeruginosa [7]) [µg/mL] | Maximal concentration causing no hemolysis (MHC) [6] [µg/mL] | Activity [8] | Activity [9] |
| --- | --- | --- | --- | --- | --- | --- | --- | --- | --- |
| Ac-KWKSFAKTFKSAKKTVLHTAAKAISS-NH2 | > 500 | 500 | > 500 | > 500 | > 500 | > 500 | 1000 | 0.3 | – |
| Ac-KWKSFLKTFKSAKKTVLHTALKLISS-NH2 [listing 2 of 2 here] | – | – | – | – | – | – | 62.5 | 4 | – |
| CC[C@H](C)[C@H](NC(=O)[C@H](CC(C)C)NC(=O)[C@H](CCCCN)NC(=O)[C@H](CC(C)C)NC(=O)[C@H](C)NC(=O)[C@@H](NC(=O)[C@H](Cc1c[nH]cn1)NC(=O)[C@H](CC(C)C)NC(=O)[C@@H](NC(=O)[C@@H](NC(=O)[C@H](CCCCN)NC(=O)[C@H](CCCCN)NC(=O)[C@H](CC(C)C)NC(=O)[C@H](CO)NC(=O)[C@H](CCCCN)NC(=O)[C@H](Cc1ccccc1)NC(=O)[C@@H](NC(=O)[C@H](CCCCN)NC(=O)[C@H](CC(C)C)NC(=O)[C@H](Cc1ccccc1)NC(=O)[C@H](CO)NC(=O)[C@H](CCCCN)NC(=O)[C@H](Cc1c[nH]c2ccccc12)NC(=O)[C@H](CCCCN)NC(C)=O)[C@@H](C)O)[C@@H](C)O)C(C)C)[C@@H](C)O)C(=O)N[C@@H](CO)C(=O)N[C@@H](CO)C(N)=O | 250 (≈ 81.3 µM) | 15.6 (≈ 5.07 µM) | 7.8 (≈ 2.54 µM) | 15.6 (≈ 5.07 µM) | 62.5 (≈ 20.3 µM) | 31.3 (≈ 10.2 µM) | 15.6 | 16 | – |
| CC[C@H](C)[C@H](NC(=O)[C@H](C)NC(=O)[C@H](CCCCN)NC(=O)[C@H](CC(C)C)NC(=O)[C@H](C)NC(=O)[C@@H](NC(=O)[C@H](Cc1cnc[nH]1)NC(=O)[C@H](CC(C)C)NC(=O)[C@@H](NC(=O)[C@@H](NC(=O)[C@H](CCCCN)NC(=O)[C@H](CCCCN)NC(=O)[C@H](C)NC(=O)[C@H](CO)NC(=O)[C@H](CCCCN)NC(=O)[C@H](Cc1ccccc1)NC(=O)[C@@H](NC(=O)[C@H](CCCCN)NC(=O)[C@H](CC(C)C)NC(=O)[C@H](Cc1ccccc1)NC(=O)[C@H](CO)NC(=O)[C@H](CCCCN)NC(=O)[C@H](Cc1c[nH]c2ccccc12)NC(=O)[C@H](CCCCN)NC(C)=O)[C@@H](C)O)[C@@H](C)O)C(C)C)[C@@H](C)O)C(=O)N[C@@H](CO)C(=O)N[C@@H](CO)C(N)=O | 250 (≈ 83.6 µM) | 31.3 (≈ 10.5 µM) | 7.8 (≈ 2.61 µM) | 125 (≈ 41.8 µM) | 62.5 (≈ 20.9 µM) | 31.3 (≈ 10.5 µM) | 250 | 1 | Non-toxic |
| Ac-KWKSFAKTFKSAKKTVLHTALKAISS-NH2 [listing 1 of 2 here] | – | – | – | – | – | – | 1000 | 0.3 | – |
| Ac-KWKSFAKTFKSAKKTVLHTALKAISS-NH2 [listing 2 of 2 here] | 250 | 125 | 125 | 250 | 500 | 250 | – | – | – |

More lines, main results first:

| MIC (Pseudomonas aeruginosa [1]) [µg/mL] | MIC (Pseudomonas aeruginosa [2]) [µg/mL] | MIC (Pseudomonas aeruginosa [3]) [µg/mL] | MIC (Pseudomonas aeruginosa [4]) [µg/mL] | MIC (Pseudomonas aeruginosa [5]) [µg/mL] | MIC (Pseudomonas aeruginosa [7]) [µg/mL] | Molecule | Maximal concentration causing no hemolysis (MHC) [6] [µg/mL] | Activity [8] | Activity [9] |
| --- | --- | --- | --- | --- | --- | --- | --- | --- | --- |
| 62.5 | 31.3 | 15.6 | 62.5 | 31.3 | 31.3 | Ac-KWKSFLKTFKSAKKTVLHTALKLISS-NH2 [listing 1 of 2 here] | – | – | – |
| 62.5 (≈ 20.6 µM) | 15.6 (≈ 5.14 µM) | 15.6 (≈ 5.14 µM) | 31.3 (≈ 10.3 µM) | 31.3 (≈ 10.3 µM) | 15.6 (≈ 5.14 µM) | CC[C@H](C)[C@H](NC(=O)[C@H](C)NC(=O)[C@H](CCCCN)NC(=O)[C@H](CC(C)C)NC(=O)[C@H](C)NC(=O)[C@@H](NC(=O)[C@H](Cc1c[nH]cn1)NC(=O)[C@H](CC(C)C)NC(=O)[C@@H](NC(=O)[C@@H](NC(=O)[C@H](CCCCN)NC(=O)[C@H](CCCCN)NC(=O)[C@H](CC(C)C)NC(=O)[C@H](CO)NC(=O)[C@H](CCCCN)NC(=O)[C@H](Cc1ccccc1)NC(=O)[C@@H](NC(=O)[C@H](CCCCN)NC(=O)[C@H](CC(C)C)NC(=O)[C@H](Cc1ccccc1)NC(=O)[C@H](CO)NC(=O)[C@H](CCCCN)NC(=O)[C@H](Cc1c[nH]c2ccccc12)NC(=O)[C@H](CCCCN)NC(C)=O)[C@@H](C)O)[C@@H](C)O)C(C)C)[C@@H](C)O)C(=O)N[C@@H](CO)C(=O)N[C@@H](CO)C(N)=O | 31.3 | 8 | – |
